Experimental data published in ChEMBL document CHEMBL1132940, “Pharmacophore/receptor models for GABA(A)/BzR subtypes (alpha1beta3gamma2, alpha5beta3gamma2, and alpha6beta3gamma2) via a comprehensive ligand-mapping approach” (J Med Chem, 2000).

Assays:
[1] = biological target: T1, GABA-A receptor; alpha-2/beta-3/gamma-2 (Homo sapiens, UniProt P18507+P28472+P47869); assay: Binding affinity to human recombinant gamma-aminobutyric-acid (GABA) A receptor alpha-2-beta-3-gamma-2; format: protein-complex assay
T1 sequence (P18507 whole entry): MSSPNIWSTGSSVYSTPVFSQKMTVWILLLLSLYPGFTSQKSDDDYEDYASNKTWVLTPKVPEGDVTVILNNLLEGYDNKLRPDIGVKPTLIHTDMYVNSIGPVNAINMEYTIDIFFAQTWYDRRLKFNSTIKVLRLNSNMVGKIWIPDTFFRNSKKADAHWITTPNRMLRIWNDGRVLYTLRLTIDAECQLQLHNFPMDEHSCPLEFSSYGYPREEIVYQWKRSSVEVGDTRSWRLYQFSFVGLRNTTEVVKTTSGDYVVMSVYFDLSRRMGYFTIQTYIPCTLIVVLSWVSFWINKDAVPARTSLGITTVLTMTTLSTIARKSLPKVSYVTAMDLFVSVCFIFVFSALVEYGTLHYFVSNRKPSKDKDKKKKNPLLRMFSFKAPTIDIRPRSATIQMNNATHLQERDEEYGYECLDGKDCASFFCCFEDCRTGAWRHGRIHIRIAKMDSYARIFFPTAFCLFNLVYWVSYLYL
T1 sequence (P28472 whole entry): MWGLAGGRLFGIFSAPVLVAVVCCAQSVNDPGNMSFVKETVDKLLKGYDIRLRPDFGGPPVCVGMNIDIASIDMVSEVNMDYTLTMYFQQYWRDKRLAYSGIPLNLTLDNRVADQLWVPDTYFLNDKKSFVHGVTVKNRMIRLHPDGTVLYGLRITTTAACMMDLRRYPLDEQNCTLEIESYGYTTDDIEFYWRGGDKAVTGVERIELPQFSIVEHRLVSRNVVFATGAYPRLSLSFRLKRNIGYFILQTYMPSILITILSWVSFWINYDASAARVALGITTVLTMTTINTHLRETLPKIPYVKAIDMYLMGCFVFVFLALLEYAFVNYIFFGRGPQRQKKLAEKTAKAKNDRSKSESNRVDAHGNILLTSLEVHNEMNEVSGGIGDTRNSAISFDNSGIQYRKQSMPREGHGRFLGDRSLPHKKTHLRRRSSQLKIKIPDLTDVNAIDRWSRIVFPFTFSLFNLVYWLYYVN
T1 sequence (P47869 whole entry): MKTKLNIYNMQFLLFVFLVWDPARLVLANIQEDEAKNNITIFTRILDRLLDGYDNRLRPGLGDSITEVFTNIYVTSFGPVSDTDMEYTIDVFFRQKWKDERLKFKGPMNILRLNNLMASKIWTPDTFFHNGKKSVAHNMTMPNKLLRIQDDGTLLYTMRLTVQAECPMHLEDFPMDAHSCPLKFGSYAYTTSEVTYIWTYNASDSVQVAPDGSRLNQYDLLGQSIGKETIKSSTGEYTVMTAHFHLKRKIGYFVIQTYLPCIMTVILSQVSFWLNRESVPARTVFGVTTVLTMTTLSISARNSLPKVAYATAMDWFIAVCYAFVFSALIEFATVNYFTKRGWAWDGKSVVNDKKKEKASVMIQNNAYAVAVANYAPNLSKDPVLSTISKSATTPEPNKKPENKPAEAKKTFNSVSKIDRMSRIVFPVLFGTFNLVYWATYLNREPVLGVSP

[2] = biological target: T2, GABA-A receptor; alpha-1/beta-3/gamma-2 (Homo sapiens, UniProt P14867+P18507+P28472); assay: Binding affinity for human recombinant gamma-aminobutyric-acid (GABA) A receptor alpha-1-beta-3-gamma-2; format: protein-complex assay
T2 sequence (P14867 whole entry): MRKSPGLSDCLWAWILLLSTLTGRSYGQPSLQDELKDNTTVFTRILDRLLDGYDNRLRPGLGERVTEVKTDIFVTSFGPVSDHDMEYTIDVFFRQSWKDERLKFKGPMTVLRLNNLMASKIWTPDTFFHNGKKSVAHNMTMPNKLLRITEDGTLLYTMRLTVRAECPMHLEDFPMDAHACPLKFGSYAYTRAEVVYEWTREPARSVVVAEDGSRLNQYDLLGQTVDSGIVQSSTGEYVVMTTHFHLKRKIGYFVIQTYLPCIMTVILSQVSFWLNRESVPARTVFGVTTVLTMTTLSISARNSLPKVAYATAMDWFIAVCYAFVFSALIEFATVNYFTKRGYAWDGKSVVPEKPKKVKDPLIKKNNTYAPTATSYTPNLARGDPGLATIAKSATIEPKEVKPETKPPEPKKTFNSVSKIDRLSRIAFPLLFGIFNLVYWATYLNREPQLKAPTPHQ
T2 sequence (P18507 whole entry): T1 sequence (P18507 whole entry)
T2 sequence (P28472 whole entry): T1 sequence (P28472 whole entry)

[3] = biological target: T3, GABA-A receptor; alpha-3/beta-3/gamma-2 (Homo sapiens, UniProt P18507+P28472+P34903); assay: Binding affinity for human recombinant gamma-aminobutyric-acid (GABA) A receptor alpha-3-beta-3-gamma-2; format: protein-complex assay
T3 sequence (P18507 whole entry): T1 sequence (P18507 whole entry)
T3 sequence (P28472 whole entry): T1 sequence (P28472 whole entry)
T3 sequence (P34903 whole entry): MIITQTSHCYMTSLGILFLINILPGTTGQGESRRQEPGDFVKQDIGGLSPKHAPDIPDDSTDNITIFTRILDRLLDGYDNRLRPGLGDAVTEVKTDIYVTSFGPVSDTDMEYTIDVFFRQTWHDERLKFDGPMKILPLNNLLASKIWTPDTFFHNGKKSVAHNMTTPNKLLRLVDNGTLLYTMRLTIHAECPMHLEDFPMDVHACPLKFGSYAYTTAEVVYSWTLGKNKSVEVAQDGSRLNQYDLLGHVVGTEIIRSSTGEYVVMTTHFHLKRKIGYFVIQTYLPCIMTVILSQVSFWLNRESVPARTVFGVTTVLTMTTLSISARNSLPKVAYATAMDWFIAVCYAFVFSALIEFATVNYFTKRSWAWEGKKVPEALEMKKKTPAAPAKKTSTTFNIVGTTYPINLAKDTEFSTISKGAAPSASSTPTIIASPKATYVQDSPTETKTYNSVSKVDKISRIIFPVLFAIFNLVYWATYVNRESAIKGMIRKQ

[4] = biological target: T4, GABA-A receptor; alpha-5/beta-3/gamma-2 (Homo sapiens, UniProt P18507+P28472+P31644); assay: Binding affinity for human recombinant gamma-aminobutyric-acid (GABA) A receptor alpha-5-beta-3-gamma-2; format: protein-complex assay
T4 sequence (P18507 whole entry): T1 sequence (P18507 whole entry)
T4 sequence (P28472 whole entry): T1 sequence (P28472 whole entry)
T4 sequence (P31644 whole entry): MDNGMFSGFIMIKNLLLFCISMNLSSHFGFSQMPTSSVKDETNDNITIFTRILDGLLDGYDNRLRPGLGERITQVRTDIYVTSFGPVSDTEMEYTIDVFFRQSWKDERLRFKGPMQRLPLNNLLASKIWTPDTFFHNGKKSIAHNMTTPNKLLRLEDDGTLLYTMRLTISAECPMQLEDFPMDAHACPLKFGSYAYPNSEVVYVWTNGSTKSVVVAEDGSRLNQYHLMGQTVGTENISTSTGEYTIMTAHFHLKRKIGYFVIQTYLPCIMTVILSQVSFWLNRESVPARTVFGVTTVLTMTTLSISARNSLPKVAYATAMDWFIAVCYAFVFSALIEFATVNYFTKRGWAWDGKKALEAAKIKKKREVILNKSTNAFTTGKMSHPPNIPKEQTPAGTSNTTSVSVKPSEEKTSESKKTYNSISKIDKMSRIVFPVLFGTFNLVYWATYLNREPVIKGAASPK

[5] = Selectivity ratio of alpha1 beta-3 gamma2 GABA A / BzR and alpha5 beta-3 gamma2 GABA A / BzR
[6] = biological target: GABA-A receptor; alpha-6/beta-3/gamma-2 (Homo sapiens, UniProt P18507+P28472+Q16445); assay: Binding affinity for human recombinant gamma-aminobutyric-acid (GABA) A receptor alpha-6-beta-3-gamma-2; format: protein-complex assay
Sequence of GABA-A receptor; alpha-6/beta-3/gamma-2 (Q16445 whole entry, one chain of several): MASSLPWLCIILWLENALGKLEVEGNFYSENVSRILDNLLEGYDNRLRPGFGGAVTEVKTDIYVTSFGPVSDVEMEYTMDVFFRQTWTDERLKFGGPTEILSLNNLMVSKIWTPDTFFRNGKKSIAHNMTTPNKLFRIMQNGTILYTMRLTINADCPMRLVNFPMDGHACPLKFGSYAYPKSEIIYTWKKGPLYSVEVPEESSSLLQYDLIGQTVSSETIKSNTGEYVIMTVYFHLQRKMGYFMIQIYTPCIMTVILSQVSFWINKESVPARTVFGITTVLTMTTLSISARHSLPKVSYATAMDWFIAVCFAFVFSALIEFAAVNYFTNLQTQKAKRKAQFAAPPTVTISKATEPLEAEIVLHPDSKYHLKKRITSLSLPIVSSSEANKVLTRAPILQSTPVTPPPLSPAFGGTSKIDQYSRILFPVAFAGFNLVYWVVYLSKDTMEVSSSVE
How it was run: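 Ltk⁻ cells expressing human α6β3γ2 were harvested by scraping into PBS, centrifuged at 3000g and resuspended in 10 mM KH₂PO₄/100 mM KCl (pH 7.4). Incubation was 1 h at 4 °C with filter harvest and scintillation counting.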

[7] = biological target: T2, GABA-A receptor; alpha-1/beta-3/gamma-2; assay: Binding affinity towards human GABA-A receptor alpha-1-beta-3-gamma-2 subunits; format: protein-complex assay

Structure (SMILES)	Ki [1]	Ki [2]	Ki [3]	Ki [4]	Ratio [5]	Ki [6]	Ki [7]
CN1C(=O)CN=C(c2cccs2)c2cc(F)ccc21	215 nM	141 nM	205 nM	65.5 nM	2.15	> 300 nM	–
CCOC(=O)c1ncn2c1CN(C)C(=O)c1ccccc1-2 [RO-147437]	2 nM	1.2 nM	1.1 nM	0.4 nM	3	> 300 nM	–
CN1C(=O)CN=C(c2ccccc2)c2cc(C#N)ccc21	310 nM	320 nM	350 nM	265 nM	1.2	> 3000 nM	–
CN1C(=O)CN=C(c2ccccc2)c2ccccc21	138 nM	81 nM	318 nM	96 nM	0.84	> 3000 nM	–
CN1C(=O)CN=C(c2ccccc2)c2cc(Br)ccc21	9.3 nM	9.4 nM	31 nM	7.7 nM	1.22	> 3000 nM	–
O=C1CN=C(c2ccccc2)c2ccccc2N1 [RO-052921]	233 nM	286 nM	350 nM	140 nM	2.04	> 3000 nM	–
CC(C)(C)C(=O)Oc1ccc2c(c1)[nH]c1c3c4ccccc4nc-3c[nH]c12	–	–	–	> 3000 nM	–	> 10000 nM	156 nM
O=C1CN=C(c2cccs2)c2cc(F)ccc2N1	335 nM	175 nM	405 nM	150 nM	1.17	> 300 nM	–
CN1C(=O)CN=C(c2ccccc2)c2cc(C#C[Si](C)(C)C)ccc21	73 nM	94 nM	203 nM	63 nM	1.49	> 3000 nM	–
C#Cc1ccc2c(c1)C(c1ccccc1)=NCC(=O)N2C	42.1 nM	76.3 nM	47.4 nM	6.8 nM	11.2	> 3000 nM	–
CCc1c(C(=O)NN)[nH]cc2nc3cc(OC)c(OC)cc3c1-2	> 1000 nM	896 nM	570 nM	91.5 nM	–	> 3000 nM	–
O=[N+]([O-])c1ccc2[nH]c3c[nH]c4c5ccccc5nc-4c3c2c1	500 nM	244 nM	532 nM	1560 nM	–	> 10000 nM	–
CCOC(=O)c1[nH]cc2nc3ccc(OCc4ccc5ccccc5c4)cc3c-2c1CC	291 nM	183 nM	300 nM	270 nM	–	> 10000 nM	–
CC(C)c1nc(-c2ncn3c2CN(C)C(=O)c2c(Cl)cccc2-3)no1	2.08 nM	0.4 nM	1.16 nM	1.54 nM	–	227 nM	–
CCCC(=O)c1cc2c(cn1)[nH]c1ccccc12	16 nM	2.1 nM	21 nM	995 nM	–	> 3000 nM	–
C[Si](C)(C)C#Cc1ccc(-n2[nH]c3c(cnc4ccccc43)c2=O)cc1	3.7 nM	3 nM	4.7 nM	24 nM	–	> 1000 nM	–
c1ccc2c(c1)[nH]c1cnc3c4ccncc4[nH]c3c12	23.8 nM	3 nM	30.5 nM	240 nM	–	> 10000 nM	–
CN1C(=O)CN=C(c2ccco2)c2cc(Cl)ccc21	> 0.17 nM	> 0.23 nM	> 0.12 nM	> 0.44 nM	–	> 300 nM	–
CCOC(=O)c1[nH]cc2nc3ccc(O)cc3c-2c1COC	5.4 nM	2 nM	10.8 nM	18.5 nM	–	3000 nM	–
CN1C(=O)CN=C(c2cccs2)c2cc(Cl)ccc21	13.2 nM	19.2 nM	13.4 nM	11.5 nM	1.7	> 300 nM	–
CCOC(=O)c1cc2c3cc(OCc4ccccc4)ccc3nc-2c[nH]1	169 nM	7.2 nM	284 nM	271 nM	–	> 10000 nM	–
COC(=O)c1cc2c3cc(NCc4ccc5ccccc5c4)ccc3nc-2c[nH]1	205 nM	30.7 nM	271 nM	814 nM	–	> 10000 nM	–
c1ccc(COc2ccc3c(c2)[nH]c2c3ncc3[nH]c4ccccc4c32)cc1	3000 nM	432 nM	3000 nM	> 10000 nM	–	> 10000 nM	–
c1ccc2c(c1)[nH]c1cnc3c4cccnc4[nH]c3c12	11.5 nM	2.2 nM	16.3 nM	200 nM	–	> 10000 nM	–
Clc1cccn2c1nc1c3c4ccccc4nc-3c[nH]c12	> 3000 nM	> 3000 nM	> 3000 nM	> 10000 nM	–	> 10000 nM	–
COc1ccc2c(c1)ncc1c(=O)n(-c3ccccc3)[nH]c12	1.31 nM	1.34 nM	1.26 nM	0.84 nM	–	2.03 nM	–
